From ChEMBL document CHEMBL1828622, “Structure-based design and synthesis of 1,3-oxazinan-2-one inhibitors of 11β-hydroxysteroid dehydrogenase type 1” (J Med Chem, 2011) come the findings set out here.

A short description of series [1]: Oral bioavailability in rat at 10 mg/kg. It counts as ADME, organism-based. Particulars: in vivo. The method, boiled down:
(§1)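 Rat pharmacokinetics after single iv dose of 2 mg/kg and oral dose of 10 mg/kg; oral vehicle differs by compound: 10% ethanol/10% Tween 80 (polysorbate 80)/80% PEG 400 solution, the same with 1% DMSO, or 0.5% methyl cellulose in deionized water suspension. Readouts: oral AUC(inf), oral t1/2, iv clearance, oral bioavailability F.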

The nature of series [2]: AUC (infinity) in rat at 10 mg/kg, po. It counts as ADME, organism-based. Further details: time infinity, dose 10 mg/kg, route oral. Particulars: plasma. The method, boiled down:
as §1

The nature of series [3]: Biodistribution in mouse adipose tissue at 30 mg/kg, po administered as single dose measured after 4 hrs by LC-MS/MS method. It counts as ADME, organism-based. Further details: dose 30 mg/kg, route oral. Particulars: read-out: Drug uptake. The method, boiled down: (§2)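 Mice (n = 3) given single oral 30 mg/kg dissolved in 10% ethanol/10% Tween 80/80% PEG 400; tissues collected at sacrifice at 1, 4 and 8 h, snap frozen, later thawed and homogenized in 0.05 M BES pH 7; compound extracted into acetonitrile and quantified by LC-MS/MS against standard curves prepared separately in each tissue matrix.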

The nature of series [4]: Biodistribution in mouse adipose tissue at 30 mg/kg, po administered as single dose measured after 1 hr by LC-MS/MS method. On the set-up: dose 30 mg/kg, route oral. It counts as ADME, organism-based. Particulars: read-out: Drug uptake. The method, boiled down: as §2
A short description of series [5]: AUC (infinity) in cynomolgus monkey at 2 mg/kg, po. It counts as ADME, organism-based, Macaca fascicularis. On the set-up: time infinity, dose 2 mg/kg, route oral. Particulars: plasma.
Series [6] in a line: Oral bioavailability in dog at 2 mg/kg. It counts as ADME, organism-based, Canis lupus familiaris. Particulars: in vivo.
The nature of series [7]: Biodistribution in mouse plasma at 30 mg/kg, po administered as single dose measured after 4 hrs by LC-MS/MS method. Particulars: read-out: Drug uptake. It counts as ADME, organism-based. On the set-up: dose 30 mg/kg, route oral. The method, boiled down: as §2
Series [8] can be described thus: Biodistribution in mouse liver at 30 mg/kg, po administered as single dose measured after 8 hrs by LC-MS/MS method. It counts as ADME, organism-based. On the set-up: dose 30 mg/kg, route oral. Particulars: read-out: Drug uptake. The method, boiled down:
as §2

Series [9] in a line: Oral bioavailability in cynomolgus monkey at 2 mg/kg. It counts as ADME, organism-based, Macaca fascicularis. Particulars: in vivo.
Series [10] is described as follows: Biodistribution in mouse liver at 30 mg/kg, po administered as single dose measured after 4 hrs by LC-MS/MS method. It counts as ADME, organism-based. On the set-up: dose 30 mg/kg, route oral. Particulars: read-out: Drug uptake. The method, boiled down: as §2
Series [11] can be described thus: Biodistribution in mouse plasma at 30 mg/kg, po administered as single dose measured after 1 hr by LC-MS/MS method. Further details: dose 30 mg/kg, route oral. It counts as ADME, organism-based. Particulars: read-out: Drug uptake. The method, boiled down: as §2
Series [12] can be described thus: Biodistribution in mouse adipose tissue at 30 mg/kg, po administered as single dose measured after 8 hrs by LC-MS/MS method. It counts as ADME, organism-based. Further details: dose 30 mg/kg, route oral. Particulars: read-out: Drug uptake. The method, boiled down: as §2
A short description of series [13]: AUC (infinity) in dog at 2 mg/kg, po. It counts as ADME, organism-based, Canis lupus familiaris. On the set-up: time infinity, dose 2 mg/kg, route oral. Particulars: plasma.
Series [14] is described as follows: Biodistribution in mouse plasma at 30 mg/kg, po administered as single dose measured after 8 hrs by LC-MS/MS method. It counts as ADME, organism-based. Further details: dose 30 mg/kg, route oral. Particulars: read-out: Drug uptake. The method, boiled down:
as §2

Series [15] can be described thus: Biodistribution in mouse liver at 30 mg/kg, po administered as single dose measured after 1 hr by LC-MS/MS method. It counts as ADME, organism-based. On the set-up: dose 30 mg/kg, route oral. Particulars: read-out: Drug uptake. The method, boiled down: as §2

`O=C1OC(CCO)(c2ccccc2)CCN1c1cccc(-c2ccc(F)cc2F)c1` (stereo not given): the bioavailability (commonly dose-corrected exposure relative to a reference, in per cent) in [1] amounted to 44%. Besides, the AUC(0-inf) (commonly total exposure, with the tail of the curve extrapolated) in series [2] worked out at 1040 ng·h/mL.
In [1], `C[C@@H](c1ccc(-c2ccc(F)cc2F)cc1)N1CC[C@](CCCO)(c2ccccc2)OC1=O` yielded a bioavailability of 19%. For the same molecule, in [2], the AUC(0-inf) was 915 ng·h/mL.
The matching figures for `C[C@@H](c1ccc(-c2ccc(F)cc2)cc1)N1CC[C@](CCCO)(c2ccccc2)OC1=O`: 23% and 450 ng·h/mL.
As to `C[C@@H](c1ccc(-c2ccc(F)cc2F)cc1)N1CC[C@](CCO)(c2ccc(F)cc2)OC1=O`, the results for the concentration at 4 h in [3], in [7] and in [10] were 3160 ng/mL, 3260 ng/mL and 9810 ng/mL, respectively. For the same molecule, the concentration at 1 h amounted to 5520 ng/mL in series [4], 5930 ng/mL in series [11] and 15300 ng/mL in [15]. Also, the AUC(0-inf) in series [5] turned out to be 1500 ng·h/mL; in series [2], 3870 ng·h/mL; in series [13], 584 ng·h/mL. In addition, the figures for the bioavailability in series [6], in series [1] and in [9] were 16%, 94% and 26%, respectively. In addition, the values for the concentration at 8 h in series [8], in [12] and in [14] were 1900 ng/mL, 632 ng/mL and 573 ng/mL, respectively.
In turn, `C[C@@H](c1ccc(-c2ccc(F)cc2)cc1)N1CC[C@](CCO)(c2ccc(F)cc2)OC1=O` showed a bioavailability in [1] of 83%. The area under the curve AUC(0-inf) in series [2] was found to be 3170 ng·h/mL.
In the same order, the values of `Cc1cccc(N2CCC(C)(c3ccccc3)OC2=O)c1` (single isomer, unassigned; isomer 1) are 4% and 99 ng·h/mL.
